In data set [1] the test system is BV-2. The data set can be described thus: Induction of H2S generation in mouse BV2 cells at 100 uM after 45 mins by WSP-1 fluorescence dye based spectrofluorimetric analysis. The data set is classed as functional, cell-based. Summed up: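 BV-2 cells, 72 × 10³/well, were seeded serum-free 24 h before the assay and loaded with WSP-1 for 30 min. Dye was then replaced with compound in HEPES-buffered saline, pH 7.4 (vehicle DMSO 1%). Fluorescence was recorded for 45 min, and total H₂S release was expressed as AUC of fluorescence index. Data are mean ± SE, n=9, with diallyl disulfide as reference donor.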

The subject of data set [2] is BV-2. Briefly: Antioxidant activity in mouse BV2 cells assessed as reduction in LPS-induced ROS release at 1 uM preincubated with compound for 1 hr followed by LPS addition and measured after 24 hrs by cell analyser based assay (reference value: 154 +/- 3.8%). The data set is classed as functional. Also noted: scale not given: the % may be the effect or the level left.

Data set [3] deals with BV-2. Briefly: Inhibition of LPS-induced nitric oxide in mouse BV2 cells assessed as intracellular nitric oxide level at 1 uM preincubated with compound for 1 hr followed by LPS addition and measured after 24 hrs by cell analyser based assay (reference value: 145.7 +/- 4.4%). Details: scale not given: the % may be the effect or the level left. The data set is classed as functional.

For data set [4], the system named is BV-2. Briefly: Cytoprotection against LPS-induced cell damage in mouse BV2 cells assessed as increase in cell viability at 1 uM preincubated with compound for 1 hr followed by LPS addition and measured after 24 hrs by cell analyser based assay (reference value: 80.6 +/- 1.2%). The data set is classed as functional.
Data set [5] concerns SH-SY5Y. The data set can be described thus: Cytotoxicity against human SH-SY5Y cells assessed as cell viability up to 5 uM after 24 hrs by MTT assay. The data set is classed as cell-based. The method in brief: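 SH-SY5Y cells, 2 × 10⁴/well, were allowed 24 h to attach, then exposed for 24 h to a series of concentrations (1.25–40). MTT (0.5 mg/mL in HBSS) was applied for 2 h at 37 °C, and formazan was dissolved in isopropanol and read at 570 nm (ref 690 nm). Results are % viability versus untreated cells.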
(In general: Tetrazolium dyes change colour on reduction, which living cells bring about.)

Data set [6] relates to BV-2. Briefly: Inhibition of LPS-induced nitric oxide in mouse BV2 cells assessed as reduction in intracellular nitric oxide level at 1 uM preincubated with compound for 1 hr followed by LPS addition and measured after 24 hrs by cell analyser based assay (reference value: 145.7 +/- 4.4%). The data set is classed as functional.
Data set [7] has as its system SH-SY5Y. The data set can be described thus: Neuroprotection against amyloid beta (1 to 42 residues)-induced toxicity in human SH-SY5Y cells preincubated for 24 hrs followed by amyloid beta addition and measured after 4 hrs by MTT-based exocytosis assay. The data set is classed as functional, cell-based. Summed up: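 Aβ1-42 was dissolved in hexafluoroisopropanol (1 mg/mL), sonicated, held 24 h at room temperature and lyophilised. SH-SY5Y cells, 3 × 10⁴/well, were pretreated 24 h with compound and then given Aβ1-42 oligomers for 4 h at 37 °C. MTT (0.5 mg/mL in HBSS) was applied for 1 h, granules were solubilised in 10% Tween-20, and absorbance read at 570 nm (ref 690).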

The subject of data set [8] is SH-SY5Y. Briefly: Antioxidant activity in human SH-SY5Y cells assessed as inhibition of tert-butyl hydroperoxide-induced intracellular ROS generation at 5 uM preincubated with compound for 24 hrs followed by tert-butyl hydroperoxide addition after 30 mins by DCFH-DA dye based fluorescence assay. The data set is classed as functional, cell-based. Summed up:
(§1)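 SH-SY5Y cells, 2 × 10⁴/well, were allowed 24 h to attach, then given compound for 24 h at 37 °C. They were loaded with DCFH-DA ([…]) for 30 min at room temperature and then challenged with H₂O₂ or t-BuOOH, each at 50 µM, for 30 min. Results are percent inhibition of oxidant-induced ROS, mean ± SEM, n=3 independent experiments.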

Data set [9] has as its system SH-SY5Y. Briefly: Antioxidant activity in human SH-SY5Y cells assessed as inhibition of H2O2-induced intracellular ROS generation at 5 uM preincubated with compound for 24 hrs followed by H2O2 addition after 30 mins by DCFH-DA dye based fluorescence assay. The data set is classed as functional, cell-based. The method in brief:
as §1

In data set [10] the target is T1, Nuclear factor erythroid 2-related factor 2 (Homo sapiens) (UniProt Q16236).
T1 sequence (whole entry): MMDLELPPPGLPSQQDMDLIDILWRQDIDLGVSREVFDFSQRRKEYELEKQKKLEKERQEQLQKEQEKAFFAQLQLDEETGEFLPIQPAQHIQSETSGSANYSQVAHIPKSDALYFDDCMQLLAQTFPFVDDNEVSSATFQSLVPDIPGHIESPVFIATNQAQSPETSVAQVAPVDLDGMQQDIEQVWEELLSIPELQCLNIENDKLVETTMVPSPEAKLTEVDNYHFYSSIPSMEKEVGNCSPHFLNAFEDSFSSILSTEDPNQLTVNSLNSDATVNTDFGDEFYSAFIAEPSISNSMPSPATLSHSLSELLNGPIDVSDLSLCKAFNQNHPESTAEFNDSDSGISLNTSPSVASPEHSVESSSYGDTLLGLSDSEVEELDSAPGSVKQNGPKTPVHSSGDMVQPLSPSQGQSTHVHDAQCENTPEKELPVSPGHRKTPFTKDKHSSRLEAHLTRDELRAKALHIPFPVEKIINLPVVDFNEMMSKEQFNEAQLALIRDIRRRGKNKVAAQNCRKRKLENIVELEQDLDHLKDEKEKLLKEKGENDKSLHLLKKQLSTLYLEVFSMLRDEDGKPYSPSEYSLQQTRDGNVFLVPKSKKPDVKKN
The data set can be described thus: Activation of Nrf2 in human SH-SY5Y cells at 5 uM after 1 to 6 hrs by ELISA method. The data set is classed as cell-based. Summed up: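 SH-SY5Y cells, 2 × 10⁶ per dish, exposed to compound for 1, 3 and 6 h at 37 °C in 5% CO₂. Nuclear extracts were then taken and active Nrf2 measured by DNA-binding ELISA (antibody recognises ARE-bound Nrf2). Results are fold increase over matched untreated cells, mean ± SEM of three independent experiments, two-way ANOVA with Bonferroni.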

Data set [11] relates to SH-SY5Y. The data set can be described thus: Antioxidant activity in human SH-SY5Y cells assessed as increase in GSH level at 5 uM after 24 hrs by MCB-dye based fluorescence assay relative to control. The data set is classed as functional. Summed up: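 SH-SY5Y cells, 2 × 10⁴/well, were allowed 24 h to attach, then given compound for 24 h at 37 °C in 5% CO₂. Medium was replaced with monochlorobimane for 30 min at 37 °C, and fluorescence read at ex 355/em 460 nm. Results are percent increase in GSH, mean ± SEM of three independent experiments.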

Data set [12] relates to BV-2. Briefly: Cytoprotection against LPS-induced cell damage in mouse BV2 cells assessed as cell viability at 1 uM preincubated with compound for 1 hr followed by LPS addition and measured after 24 hrs by cell analyser based assay (reference value: 80.6 +/- 1.2%). The data set is classed as functional. Conditions: read-out: Activity.
For data set [13], the system named is BV-2. Briefly: Antioxidant activity in mouse BV2 cells assessed as effect on LPS-induced ROS release at 1 uM preincubated with compound for 1 hr followed by LPS addition and measured after 24 hrs by cell analyser based assay (reference value: 154 +/- 3.8%). The data set is classed as functional.

Active and inactive are the calls of the source. The rule behind the calls is not given here.

Consider `CCN(C)C(=O)Oc1cccc(CCNC(=O)CSCCCCN=C=S)c1`, for which the outcome in [1] and in data set [4] was Active. The Activity is 30 - 35% in data set [2], 98.8% in data set [3] and “Non-Toxic” in data set [5]. In [6], the inhibition entry is “Active”. Moreover, the outcome in data set [7] was inactive.

As for `CCN(C)C(=O)Oc1cccc(CNC(=O)CSCCCCN=C=S)c1`, the outcome in data set [1], in data set [8], in data set [4] and in data set [9] was Active. Further, the Activity was 30 - 35% in data set [2], 125.9% in data set [3], “Non-Toxic” in data set [5] and 25.73% in data set [11]. Moreover, the result in data set [10] and in [7] was inactive. Besides, the inhibition result in data set [6] was “Active”.

For the molecule `CCN(C)C(=O)Oc1cccc(CCNC(=O)C[S+]([O-])CCCCN=C=S)c1` (stereo unspecified), the outcome in [1] was Active. Also, the results for the Activity in data set [2] and in data set [5] were 30 - 35% and “Non-Toxic”, respectively. Besides, the inhibition result in data set [6] is “Active”. In addition, the result in [7] was inactive.

`CCN(C)C(=O)Oc1cccc(NC(=O)C[S+]([O-])CCCCN=C=S)c1` (stereo unspecified): the result in [1] and in [4] was Active. Also, the Activity in [2] was 30 - 35%; in data set [5], “Non-Toxic”. Further, in [6], the inhibition entry was “Active”. Moreover, in data set [7], the outcome was inactive.

In the case of `CCN(C)C(=O)Oc1cccc(NC(=O)CSCCCCN=C=S)c1`, the result in [1], in data set [8], in data set [9] and in [10] was Active. Besides, the Activity is listed as 30 - 35% in [2], 114% in data set [3], “Non-Toxic” in data set [5] and 35.6% in data set [11]. In addition, in data set [12], the viability at 1 µM came out at 93%. The inhibition result in data set [6] is “Active”. The outcome in data set [7] was inactive.

With `CCN(C)C(=O)Oc1cccc(CNC(=O)C[S+]([O-])CCCCN=C=S)c1` (stereo unspecified), the result in [1] and in data set [4] was Active. Besides, the Activity is recorded as 30 - 35% in data set [2] and “Non-Toxic” in data set [5]. In [6], the inhibition result was “Active”. Moreover, the outcome in [7] was inactive.

In the case of `CCN(C)C(=O)Oc1cccc([C@H](C)N(C)C)c1` [RIVASTIGMINE], the outcome in data set [1] was Active. In data set [13], the outcome was inactive. Also, the viability at 1 µM in data set [12] was determined as 84%. The inhibition entry in [6] was “Active”.

Consider `C=CCSSCC=C`, for which the outcome in data set [1] was Active.
